From ChEMBL document CHEMBL1156932, “Structure based drug design: development of potent and selective factor IXa (FIXa) inhibitors” (J Med Chem, 2010)

Tests used:
[1] = molecular target: Urokinase-type plasminogen activator (Homo sapiens, UniProt P00749)
[2] = Selectivity ratio of Ki for factor 10a to Ki for human recombinant factor 9a
Coagulation factor IX = Coagulation factor IX (Homo sapiens, UniProt P00740); test: Inhibition of human recombinant factor 9a by amidolytic assay
[3] = Selectivity ratio of Ki for uPA to Ki for human recombinant factor 9a
Coagulation factor X = Coagulation factor X (Homo sapiens, UniProt P00742); test: Inhibition of factor 10a by amidolytic assay
Method in brief: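 […] taken as the mean of at least three experiments. Variation between runs stated as under 10%.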

[4] = Protein binding in human plasma; type: ADME, cell-free; settings: read-out: PPB (converted)
Plasma [5] = test: Anticoagulant potency in human plasma assessed as concentration required to double the […]; type: functional
Method in brief: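 Citrated plasma from healthy volunteers, centrifuged at 2000g for 10 min and held on ice. Plasma incubated 1 min at 37 C, aPTT reagent (FSL) added, then 3 min at 37 C. Clotting started with 0.025 M CaCl2. Clot formation read at 660 nm on an automated coagulation analyzer.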

Plasma [6] = test: Anticoagulant potency in human plasma assessed as concentration required to double the prothrombin time; type: functional
Method in brief: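 Citrated plasma from healthy volunteers, centrifuged at 2000g for 10 min and held on ice. Plasma incubated 3 min at 37 C before addition of thromboplastin PT reagent (Thromborel S). Clot formation followed at 660 nm in an automated coagulation analyzer.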

Plasma [7] = test: Anticoagulant potency in human plasma assessed as concentration required to double the thrombin time; type: functional
Method in brief: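 Plasma from citrated blood of healthy volunteers, centrifuged at 2000g for 10 min and kept on ice. Plasma incubated 2 min at 37 C, then thrombin reagent added. Clotting time monitored at 660 nm on an automated analyzer.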

Coagulation factor X, sequence (P00742 41-179 limits assumed): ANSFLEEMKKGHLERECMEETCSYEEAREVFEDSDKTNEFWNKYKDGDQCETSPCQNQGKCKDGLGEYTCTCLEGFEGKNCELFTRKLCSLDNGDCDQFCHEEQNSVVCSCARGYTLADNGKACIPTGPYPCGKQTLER
Coagulation factor X, sequence (P00742 235-488 limits assumed): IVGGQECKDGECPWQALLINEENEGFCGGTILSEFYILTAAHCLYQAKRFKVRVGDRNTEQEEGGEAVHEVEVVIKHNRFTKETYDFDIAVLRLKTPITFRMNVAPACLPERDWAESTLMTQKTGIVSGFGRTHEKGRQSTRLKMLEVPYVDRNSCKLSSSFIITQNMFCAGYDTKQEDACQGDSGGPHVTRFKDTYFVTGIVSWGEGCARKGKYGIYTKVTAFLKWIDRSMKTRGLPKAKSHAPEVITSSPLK
Coagulation factor IX, sequence (P00740 47-191 limits assumed): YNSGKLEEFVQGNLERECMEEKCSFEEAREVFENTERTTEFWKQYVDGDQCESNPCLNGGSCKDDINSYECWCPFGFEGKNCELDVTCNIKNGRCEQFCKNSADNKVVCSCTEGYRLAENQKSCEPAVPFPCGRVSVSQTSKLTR
Coagulation factor IX, sequence (P00740 227-461 limits assumed): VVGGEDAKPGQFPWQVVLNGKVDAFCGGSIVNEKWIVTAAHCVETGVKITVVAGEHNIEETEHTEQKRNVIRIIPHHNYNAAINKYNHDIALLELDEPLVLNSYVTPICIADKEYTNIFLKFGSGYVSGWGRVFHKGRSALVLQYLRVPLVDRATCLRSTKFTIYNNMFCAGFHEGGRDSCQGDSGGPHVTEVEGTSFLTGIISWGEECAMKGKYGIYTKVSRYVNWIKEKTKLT

| Ki [1] [nM] | Ratio Ki [2] | Ki (Coagulation factor IX) [nM] | Ratio Ki [3] | Ki (Coagulation factor X) [nM] | fraction unbound [4] | SMILES | Activity (Plasma [5]) [µM] | Activity (Plasma [6]) [µM] | Activity (Plasma [7]) [µM] |
| --- | --- | --- | --- | --- | --- | --- | --- | --- | --- |
| 251 | 254 | 5 | 50 | 1270 | – | CNCc1cc(NC(=O)OCC(Oc2cccc3sc(C(=N)N)cc23)c2ccccc2)n(C)n1 (centres undefined) | – | – | – |
| 58 | 360 | 8 | 7 | 2840 | 0.05 | Cc1n[nH]c(C)c1NC(=O)OCC(Oc1cccc2sc(C(=N)N)cc12)c1ccccc1 (centres undefined) | 11.7 | 63 | >80 |
| 828 | 486 | 4.4 | 190 | 2110 | – | N=C(N)c1cc2c(OC(COC(=O)Nc3ccccc3CN)c3ccccc3)cc(F)cc2s1 (centres undefined) | – | – | – |
| 308 | 148 | 8 | 36 | 1180 | – | Cc1ccccc1NC(=O)OCC(Oc1cccc2sc(C(=N)N)cc12)c1ccccc1 (centres undefined) | – | – | – |
| 2110 | 102 | 15.5 | 137 | 1590 | – | N=C(N)c1cc2c(OC(COC(=O)Nc3ccccc3)c3ccccc3)cc(F)cc2s1 (centres undefined) | – | – | – |
| 308 | 383 | 3 | 103 | 1150 | – | CNCc1ccccc1NC(=O)OCC(Oc1cccc2sc(C(=N)N)cc12)c1ccccc1 (centres undefined) | – | – | – |
| 510 | – | 61 | – | 830 | – | N=C(N)c1cc2c(OC(COC(=O)NCc3ccccc3)c3ccccc3)cccc2s1 (centres undefined) | – | – | – |
| 609 | 104 | 8 | 76 | 828 | – | CN(C)Cc1ccccc1NC(=O)OCC(Oc1cccc2sc(C(=N)N)cc12)c1ccccc1 (centres undefined) | – | – | – |
| 150 | – | 28 | – | 360 | – | CCNC(=O)OCC(Oc1cccc2sc(C(=N)N)cc12)c1ccccc1 (centres undefined) | – | – | – |
| 1630 | 108 | 35 | 47 | 3770 | – | COc1ccc(NC(=O)OC[C@@H](Oc2cccc3sc(C(=N)N)cc23)c2ccccc2)cc1 | – | – | – |
| 935 | 52 | 25 | 37 | 1300 | – | N=C(N)c1cc2c(OC(COC(=O)Nc3cccc(F)c3)c3ccccc3)cccc2s1 (centres undefined) | – | – | – |
| 210 | – | 97 | – | 700 | – | CNC(=O)OCC(Oc1cccc2sc(C(=N)N)cc12)c1ccccc1 (centres undefined) | – | – | – |
| 89 | 200 | 3 | 30 | 600 | – | COc1ccc(NC(=O)OC[C@H](Oc2cccc3sc(C(=N)N)cc23)c2ccccc2)cc1 | – | – | – |
| 226 | 160 | 5 | 45 | 800 | – | COc1ccc(NC(=O)OCC(Oc2cccc3sc(C(=N)N)cc23)c2ccccc2)cc1 (centres undefined) | – | – | – |
| 733 | 292 | 2 | 367 | 583 | – | CC(C)CNCc1ccccc1NC(=O)OCC(Oc1cccc2sc(C(=N)N)cc12)c1ccccc1 (centres undefined) | – | – | – |
| 249 | 186 | 7 | 34 | 1300 | – | N=C(N)c1cc2c(OC(COC(=O)Nc3c(F)cccc3F)c3ccccc3)cccc2s1 (centres undefined) | – | – | – |
| 940 | 169 | 8.1 | 117 | 1360 | – | CN(C)Cc1ccccc1NC(=O)OCC(Oc1cc(F)cc2sc(C(=N)N)cc12)c1ccccc1 (centres undefined) | – | – | – |
| 575 | 212 | 7 | 82 | 1480 | – | N=C(N)c1cc2c(OC(COC(=O)Nc3ccc(F)cc3F)c3ccccc3)cccc2s1 (centres undefined) | – | – | – |
| 331 | 110 | 5 | 62 | 550 | – | N=C(N)c1cc2c(OC(COC(=O)Nc3ccccc3F)c3ccccc3)cccc2s1 (centres undefined) | – | – | – |
| 201 | 218 | 4 | 50 | 872 | – | CN(C)CCOc1ccc(NC(=O)OCC(Oc2cccc3sc(C(=N)N)cc23)c2ccccc2)cc1 (centres undefined) | – | – | – |
| 440 | 181 | 10 | 44 | 1810 | – | N=C(N)c1cc2c(OC(COC(=O)Nc3ccccc3)c3ccccc3)cccc2s1 (centres undefined) | – | – | – |
| 297 | 206 | 4 | 74 | 825 | – | N=C(N)c1cc2c(OC(COC(=O)Nc3ccccc3CN)c3ccccc3)cccc2s1 (centres undefined) | – | – | – |

More lines, now with the values behind:

| SMILES | Ki [1] [nM] | Ratio Ki [2] | Ki (Coagulation factor IX) [nM] | Ratio Ki [3] | Ki (Coagulation factor X) [nM] | fraction unbound [4] | Activity (Plasma [5]) [µM] | Activity (Plasma [6]) [µM] | Activity (Plasma [7]) [µM] |
| --- | --- | --- | --- | --- | --- | --- | --- | --- | --- |
| N=C(N)c1cc2c(OC(COC(=O)Nc3ccccc3CN3CCNCC3)c3ccccc3)cccc2s1 (centres undefined) | 833 | 118 | 3 | 278 | 354 | 0.05 | 5 | 17 | 20 |
| N=C(N)c1cc2c(OC(C(=O)Nc3ccccc3)c3ccccc3)cccc2s1 (centres undefined) | 140 | – | 170 | – | 150 | – | – | – | – |
| N=C(N)c1cc2c(O[C@@H](c3ccccc3)c3nc(-c4ccccc4)no3)cccc2s1 | 650 | – | 270 | – | 3970 | – | – | – | – |
| CNCc1c(NC(=O)OCC(Oc2cccc3sc(C(=N)N)cc23)c2ccccc2)c(C)nn1C (centres undefined) | 156 | 475 | 5 | 31 | 2380 | 0.05 | 7.7 | 42 | 56 |
| CN(C)C(=O)c1ccc(NC(=O)C(Oc2cccc3sc(C(=N)N)cc23)c2ccccc2)cc1 (centres undefined) | 160 | – | 370 | – | 0.6 | – | – | – | – |
| CC(=O)NCC(Oc1cccc2sc(C(=N)N)cc12)c1ccccc1 (centres undefined) | 220 | – | 340 | – | 1300 | – | – | – | – |
| N=C(N)c1cc2c(OC(C(=O)Nc3ccc(C(=O)N4CCCC4)cc3)c3ccccc3)cccc2s1 (centres undefined) | 130 | – | 290 | – | 0.5 | – | – | – | – |
| N=C(N)c1cc2c(OC(CNC(=O)Oc3ccccc3)c3ccccc3)cccc2s1 (centres undefined) | 85 | – | 50 | – | 560 | – | – | – | – |
| COC(=O)CCNC(=O)C(Oc1cccc2sc(C(=N)N)cc12)c1ccccc1 (centres undefined) | – | – | 8400 | – | – | – | – | – | – |
| N=C(N)c1cc2c(OC(CN)c3ccccc3)cccc2s1 (centres undefined) | 270 | – | 160 | – | 4450 | – | – | – | – |
| N=C(N)c1cc2c(OC(CNC(=O)Nc3ccccc3)c3ccccc3)cccc2s1 (centres undefined) | 250 | – | 29 | – | 960 | – | – | – | – |
| COc1ccccc1NC(=O)C(Oc1cccc2sc(C(=N)N)cc12)c1ccccc1 (centres undefined) | 120 | – | 140 | – | 70 | – | – | – | – |
| N=C(N)c1cc2c(OC(CNCc3ccccc3)c3ccccc3)cccc2s1 (centres undefined) | 310 | – | 100 | – | 250 | – | – | – | – |
| COc1cccc(NC(=O)C(Oc2cccc3sc(C(=N)N)cc23)c2ccccc2)c1 (centres undefined) | 170 | – | 130 | – | 290 | – | – | – | – |
| CN(C)CCNC(=O)C(Oc1cccc2sc(C(=N)N)cc12)c1ccccc1 (centres undefined) | 2130 | – | 1000 | – | 3400 | – | – | – | – |
| CCOC(=O)c1nccn1-c1ccc(NC(=O)C(Oc2cccc3sc(C(=N)N)cc23)c2ccccc2)cc1 (centres undefined) | 190 | – | 420 | – | 2.6 | – | – | – | – |
| COc1ccc(NC(=O)C(Oc2cccc3sc(C(=N)N)cc23)c2ccccc2)cc1 (centres undefined) | 140 | – | 140 | – | 52 | – | – | – | – |
| COC(=O)C(C)Oc1cccc2sc(C(=N)N)cc12 (centres undefined) | 2270 | – | 5150 | – | > 100000 | – | – | – | – |
| COC(=O)Cn1nc(C)c(NC(=O)OCC(Oc2cccc3sc(C(=N)N)cc23)c2ccccc2)c1C (centres undefined) | 59 | 118 | 11 | 5 | 1300 | – | – | – | – |
| N=C(N)c1cc2c(OC(CO)c3ccccc3)cccc2s1 (centres undefined) | – | – | 270 | – | 1740 | – | – | – | – |
| Cc1nn(C)c(CNC(C)C)c1NC(=O)OCC(Oc1cccc2sc(C(=N)N)cc12)c1ccccc1 (centres undefined) | 151 | 542 | 3 | 50 | 1630 | 0.04 | 5.9 | 29 | 25 |
| N=C(N)c1cc2c(OC(C(=O)NCc3ccccc3)c3ccccc3)cccc2s1 (centres undefined) | 510 | – | 390 | – | 950 | – | – | – | – |
| Cc1noc(C)c1NC(=O)OCC(Oc1cccc2sc(C(=N)N)cc12)c1ccccc1 (centres undefined) | 142 | 210 | 12 | 12 | 2250 | – | – | – | – |
| COCc1cc(NC(=O)OCC(Oc2cccc3sc(C(=N)N)cc23)c2ccccc2)n(C)n1 (centres undefined) | 109 | 173 | 9 | 12 | 1560 | – | – | – | – |
| CN1CCN(Cc2ccc(NC(=O)OCC(Oc3cccc4sc(C(=N)N)cc34)c3ccccc3)cc2)CC1 (centres undefined) | 201 | 156 | 10 | 20 | 1560 | – | – | – | – |
| COC(=O)C(Oc1cccc2sc(C(=N)N)cc12)c1ccccc1 (centres undefined) | 500 | – | 500 | – | 13800 | – | – | – | – |
